From paper PMC5472421 (Drug Design, Development and Therapy, 2017)
Values belong to the compound of their own block, whether it stands above or below them.

What was measured:
[1] = format: in vivo, rat; conditions: 4 h after oral DFP-11207 53.4 mg/kg
Outline: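 AZ521 xenograft-bearing nude rats received 53.4 mg/kg (75 μmol/kg) test compound orally and were killed at 1, 2, 4, 8 and 12 h. Serum, small intestine and tumour were taken. Tissues were homogenised in 10 mM potassium phosphate-buffered saline (pH 7.2) and spun at 9,000× g for 30 min. Supernatants were extracted with 4 volumes of ethyl acetate, dried at 40°C, redissolved, and assayed for CTA and 5-FU by HPLC.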

CoLo320DM cells = format: cell-based, human; conditions: 1-100 µM, 1 µM [6-3H] 5-FU, 37°C, 45 min
Outline: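 CoLo320DM cells in RPMI-1640 were incubated at 37°C for 45 min with 1 μM [6-3H]5-FU (37 kBq), alone or with 1–100 μM test compound or CTA. Acid was added and the mixture centrifuged. The neutralised acid-soluble fraction was run on silica TLC and the FUMP spot counted. RNA-incorporated label in the precipitate was extracted by the Schneider method. Results are means of duplicate assays.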

[2] = biological target: T1, orotate phosphoribosyltransferase (OPRT) (Homo sapiens, UniProt P11172); conditions: cited from earlier work
T1 sequence (P11172 1-480): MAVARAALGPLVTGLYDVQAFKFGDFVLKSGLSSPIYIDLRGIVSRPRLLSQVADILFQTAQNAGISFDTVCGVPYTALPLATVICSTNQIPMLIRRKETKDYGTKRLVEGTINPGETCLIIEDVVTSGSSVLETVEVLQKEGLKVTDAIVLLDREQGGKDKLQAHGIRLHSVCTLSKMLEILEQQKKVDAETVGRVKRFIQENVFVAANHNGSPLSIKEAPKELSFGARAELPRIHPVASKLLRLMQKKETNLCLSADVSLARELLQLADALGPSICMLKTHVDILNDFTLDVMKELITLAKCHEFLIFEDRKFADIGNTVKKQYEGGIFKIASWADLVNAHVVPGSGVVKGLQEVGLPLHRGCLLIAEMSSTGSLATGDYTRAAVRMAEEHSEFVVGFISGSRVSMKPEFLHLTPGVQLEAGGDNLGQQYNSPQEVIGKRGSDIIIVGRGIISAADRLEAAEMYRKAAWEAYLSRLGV

[3] = Conversion of EM-FU to 5-FU by human liver microsomes; format: in vitro ADME; conditions: 1 mM, 60 min
Outline: (§1)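 EM-FU (1 mM) was incubated for 60 min with liver microsomes (0.85 mg protein) from each species, with tegafur as positive control. 5-FU formed was quantified by HPLC. Assays were run in triplicate and reported as mean ± SD.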

[4] = Conversion of EM-FU to 5-FU by monkey liver microsomes; format: in vitro ADME; conditions: 1 mM, 60 min
Outline: as §1

[5] = Conversion of EM-FU to 5-FU by rat liver microsomes; format: in vitro ADME; conditions: 1 mM, 60 min
Outline: as §1

[6] = format: in vitro ADME; conditions: rat serum, liver and small intestine homogenates
Outline: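 Test compound (1 mM) was incubated at 37°C with rat serum or 20% (w/v) liver or small-intestine homogenates for 10, 20, 30 and 60 min. Reactions were stopped with 10% TCA and spun at 3,000× g for 10 min. Supernatants were neutralised with 2 M KOH, and EM-FU, CDHP, CTA and 5-FU were measured by HPLC. Results are means of duplicate assays.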

[7] = Conversion of EM-FU to 5-FU by dog liver microsomes; format: in vitro ADME; conditions: 1 mM, 60 min
Outline: as §1

[8] = system: CYP1A2, CYP2A6, CYP2E1, CYP3A4; format: in vitro ADME; conditions: 100 µM inhibitor; EM-FU 1 mM; human liver microsomes

- Inhibition of the conversion of EM-FU to 5-FU [8]: strongly inhibited
Compound: O=[N+]([O-])c1ccc(O)cc1 [p-nitrophenol]

- Inhibition of the conversion of EM-FU to 5-FU [8]: strongly inhibited
Compound: O=c1cc(-c2ccccc2)oc2c1ccc1ccccc12 [α-naphthoflavone]

Continued, compound first:

Compound: O=c1[nH]cc(F)c(=O)[nH]1 [5-FU, 5-Fluorouracil]
- 5-FU level in small intestine compared with CTA [1]: almost equal level
- 5-FU levels in blood and tumor compared with CTA [1]: much higher than CTA

Compound: O=C(O)c1cc(O)nc(O)c1 [CTA, citrazinic acid]
- Inhibition of incorporation of 5-FU into RNA (CoLo320DM cells): did not inhibit
- Inhibition of intracellular phosphorylation of 5-FU (CoLo320DM cells): did not inhibit
- Inhibition of OPRT activity (5-FU phosphorylation) in cell-free tumor extract [2]: strongly inhibit

Compound: CCOCn1cc(F)c(=O)[nH]c1=O [EM-FU, 1-ethoxymethyl-5-fluorouracil]
- Conversion rate of EM-FU to 5-FU [3]: 30 to 60 pmol/min/mg
- Conversion rate of EM-FU to 5-FU [4]: 30 to 60 pmol/min/mg
- Conversion rate of EM-FU to 5-FU [5]: 30 to 60 pmol/min/mg
- Production of 5-FU from EM-FU by this enzymatic reaction [6]: not produced
- Conversion rate of EM-FU to 5-FU [7]: lowest conversion rate

Compound: O=c1ccc2ccccc2o1 [coumarin]
- Inhibition of the conversion of EM-FU to 5-FU [8]: strongly inhibited

Compound: toleandomycin
- Inhibition of the conversion of EM-FU to 5-FU [8]: strongly inhibited
